What was measured:
CAKI-1 = test: The compound was tested for tumor cell growth inhibitory activity against human renal cancer(CAKI-1) cell line; type: functional; conditions: CAKI-1, read-out: ED50
Procedure, shortened: (§1)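 For the SRB growth assay, cells were grown in RPMI-1640 with 10% FBS and kanamycin at 37 °C under 5% CO2. Drug exposure was 3 days, with DMSO ≤2% final. Absorbance was read at 562 nm. ED50 (50% absorbance reduction vs untreated) was interpolated from dose–response data. Tests were run in triplicate.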

[1] = The compound was tested for cytotoxic activity against KB cell line by clonogenic cell survival assay.; type: cell-based; conditions: human, KB cells; read-out: LD50 (the source's name)
Procedure, shortened: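 KB cells were exposed to a range of concentrations for 3 h, then replated. Colony formation and plating efficiency were counted. LD50 (50% fall in plating efficiency vs untreated control) was read graphically. There were three independent experiments.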

KB [2] = test: The compound was tested for tumor cell growth inhibitory activity against human KB-7d cell line resistant to etoposide; type: functional; conditions: read-out: ED50 (the source's name); procedure, shortened: as §1
MCF7 = test: The compound was tested for tumor cell growth inhibitory activity against human breast cancer (MCF-7) cell line.; type: functional; conditions: MCF7, read-out: ED50; procedure, shortened: as §1
HCT-8 = test: The compound was tested for tumor cell growth inhibitory activity against human ileocecal carcinoma (HCT-8) cell line; type: functional; conditions: HCT-8, read-out: ED50; procedure, shortened: as §1
A549 = test: The compound was tested for tumor cell growth inhibitory activity against human lung carcinoma (A549) cell line.; type: functional; conditions: A549, read-out: ED50; procedure, shortened: as §1
[3] = molecular target: T1, DNA topoisomerase II (Homo sapiens) (UniProt P11388+Q02880); test: The compound was tested for inhibitory activity against human DNA topoisomerase II; type: protein assay
Procedure, shortened: (§2)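 Human topoisomerase II (p170 isoform, 0.25 U) was assayed by P4 DNA unknotting. The buffer was 50 mM Tris-HCl pH 7.5, 100 mM KCl, 10 mM MgCl2, 0.5 mM DTT, 0.5 mM EDTA and 1 mM ATP, with BSA. Reactions ran 1 h at 37 °C, were stopped with SDS-sucrose, then run on 0.7% agarose and stained with ethidium bromide. Inhibition was scored by eye. IC100 is the concentration giving complete inhibition.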

KB [4] = test: The compound was tested for tumor cell growth inhibitory activity against human KB-vin20c cell line resistant to vincristine; type: functional; conditions: read-out: ED50 (the source's name); procedure, shortened: as §1
KB [5] = test: Cellular protein-DNA complex breaking activity against KB cells labeled with tritiated thymidine.; type: functional, Homo sapiens
Procedure, shortened: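 KB cells were labelled overnight with tritiated thymidine, chased 2 h, then exposed in triplicate to test agent for 1 h. Protein–DNA complexes were read as potassium-SDS precipitable radioactivity and expressed as fold over untreated control.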

[6] = molecular target: T1, DNA topoisomerase II (Homo sapiens); test: The compound was tested for inhibitory activity against human DNA topoisomerase-2.; type: protein assay; procedure, shortened: as §2
KB [7] = test: The compound was tested for tumor cell growth inhibitory activity against human etoposide (KB-7d) cell line.; type: functional; conditions: read-out: ED50 (the source's name); procedure, shortened: as §1
Mus musculus [8] = test: The compound was tested for antitumor activity against (P388/0) Leukemia cells in mice. with a dosage of 40.0 mg/Kg/dose. activity is expressed as net log change in tumor burden.; type: functional, Leukemia cell
Procedure, shortened: (§3)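 The P388/0 leukaemia was implanted ip in female CD2F1 mice. Treatment was iv on a Q4D×3 schedule, injected at 0.1 cm³/10 g body weight. Agents were given in saline or in 10% DMSO/35% PEG 300/5% Tween 80/50% D5W, against a saline control. Median day of death, %ILS and net log change in tumour burden (at end of treatment) were recorded. The work was done at a contract lab.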

Mus musculus [9] = test: The compound was tested for antitumor activity against (P388/0) Leukemia cells in mice. with a dosage of 27.0 mg/Kg/dose. activity is expressed as net log change in tumor burden.; type: functional, Leukemia cell; procedure, shortened: as §3
Mus musculus [10] = test: The compound was tested for antitumor activity against (P388/0) Leukemia cells in mice. with a dosage of 10.0 mg/Kg/dose. activity is expressed as net log change in tumor burden.; type: functional, Leukemia cell; procedure, shortened: as §3
Mus musculus [11] = test: The compound was tested for antitumor activity against (P388/0) Leukemia cells in mice. with a dosage of 40.0 mg/Kg/dose. activity is expressed as %ILS.; type: functional; conditions: Leukemia cell; procedure, shortened: as §3
Mus musculus [12] = test: The compound was tested for antitumor activity against (P388/0) Leukemia cells in mice. with a dosage of 40.0 mg/Kg/dose; type: functional, Leukemia cell; procedure, shortened: as §3
Mus musculus [13] = test: The compound was tested for antitumor activity against (P388/0) Leukemia cells in mice. with a dosage of 27.0 mg/kg/dose. activity is expressed as %ILS.; type: functional; conditions: Leukemia cell; procedure, shortened: as §3
Mus musculus [14] = test: The compound was tested for antitumor activity against Subcutaneous Mammary Tumor MCF-7 cells. with a dosage of 40.0 mg/Kg/dose. activity is expressed as days to tumor doubling.; type: functional, MCF7
Procedure, shortened: (§4)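 MCF-7 human mammary tumour cells were implanted sc in female athymic nude mice. Dosing was iv on a Q4D×3 schedule at 0.1 cm³/10 g body weight, using saline or a DMSO/PEG 300/Tween 80/D5W vehicle, with a saline control. The endpoint was days to tumour doubling.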

Mus musculus [15] = test: The compound was tested for antitumor activity against (P388/0) Leukemia cells in mice. with a dosage of 27.0 mg/Kg/dose. activity is expressed as median day of death.; type: functional, Leukemia cell; procedure, shortened: as §3
Mus musculus [16] = test: The compound was tested for antitumor activity against Subcutaneous Mammary Tumor MCF-7 cells. with a dosage of 27.0 mg/Kg/dose. activity is expressed as days to tumor doubling.; type: functional, MCF7; procedure, shortened: as §4
Mus musculus [17] = test: The compound was tested for antitumor activity against (P388/0) Leukemia cells in mice. with a dosage of 10.0 mg/Kg/dose. activity is expressed as %ILS.; type: functional; conditions: Leukemia cell; procedure, shortened: as §3
Mus musculus [18] = test: The compound was tested for antitumor activity against (P388/0) Leukemia cells in mice. with a dosage of 10.0 mg/Kg/dose. activity is expressed as median day of death.; type: functional, Leukemia cell; procedure, shortened: as §3

| SMILES | EC50 (CAKI-1) [µM] | CC50 [1] [µM] | EC50 (KB [2]) [µM] | EC50 (MCF7) [µM] | EC50 (HCT-8) [µM] | EC50 (A549) [µM] | IC100 [3] [µM] | EC50 (KB [4]) [µM] | Complex formation (KB [5]) [%] | IC100 [6] [µM] | EC50 (KB [7]) [µM] | other results |
| --- | --- | --- | --- | --- | --- | --- | --- | --- | --- | --- | --- | --- |
| COc1cc([C@@H]2c3cc4c(cc3[C@@H](Nc3ccc(-c5nc6ccccc6[nH]5)cc3)[C@H]3COC(=O)[C@H]23)OCO4)cc(OC)c1O | 0.35 | 0.2 | 450 | 0.85 | 0.63 | 0.23 | 10 | 1.4 | 128 | – | – | – |
| COc1cc(N[C@@H]2c3cc4c(cc3[C@@H](c3cc(OC)c(O)c(OC)c3)[C@H]3C(=O)OC[C@@H]32)OCO4)c(C)cc1[N+](=O)[O-] | > 50 | – | – | – | > 50 | > 50 | > 100 | – | 3.5 | – | – | – |
| COc1ccc([N+](=O)[O-])cc1N[C@@H]1c2cc3c(cc2[C@@H](c2cc(OC)c(O)c(OC)c2)[C@H]2C(=O)OC[C@@H]21)OCO3 | 2.5 | > 20 | – | 2.4 | 4.8 | 2.25 | – | – | 12 | > 100 | 1800 | – |
| COc1cc([C@@H]2c3cc4c(cc3[C@@H](Nc3nc5ccccc5[nH]3)[C@H]3COC(=O)[C@H]23)OCO4)cc(OC)c1O | 17.5 | – | 0.9 | – | 3.3 | 3.5 | 100 | 1000 | 58 | – | – | – |
| COc1cc([N+](=O)[O-])ccc1N[C@@H]1c2cc3c(cc2[C@@H](c2cc(OC)c(O)c(OC)c2)[C@H]2C(=O)OC[C@@H]21)OCO3 | 1.1 | > 20 | – | 5 | > 10 | 0.63 | – | – | 83 | > 100 | 4000 | – |
| COc1cc([C@@H]2c3cc4c(cc3[C@@H](Nc3cc([N+](=O)[O-])cc([N+](=O)[O-])c3)[C@H]3COC(=O)[C@H]23)OCO4)cc(OC)c1O | 10 | – | – | > 5 | 26 | > 40 | – | – | 20 | > 100 | 17500 | – |
| COc1cc([C@@H]2c3cc4c(cc3[C@@H](Nc3ccc([N+](=O)[O-])cc3)[C@H]3COC(=O)[C@H]23)OCO4)cc(OC)c1O | 1.5 | 1 | – | 28.5 | 8.5 | – | – | – | 122 | 10 | – | – |
| COc1ccc(N[C@@H]2c3cc4c(cc3[C@@H](c3cc(OC)c(O)c(OC)c3)[C@H]3C(=O)OC[C@@H]32)OCO4)c([N+](=O)[O-])c1 | 0.63 | > 20 | – | 2.5 | 2 | 1.7 | – | – | 15 | > 100 | 740 | – |
| COc1cc([C@@H]2c3cc4c(cc3[C@@H](Nc3ccc(NC(=O)C56CCC(C)(C(=O)O5)C6(C)C)cc3)[C@H]3COC(=O)[C@H]23)OCO4)cc(OC)c1O (stereo partly drawn) | > 1.25 | – | – | > 5 | 20 | 2.2 | – | – | 88 | 10 | 5600 | – |
| COc1cc([C@@H]2c3cc4c(cc3[C@@H](O[C@@H]3O[C@@H]5CO[C@@H](C)O[C@H]5[C@H](O)[C@H]3O)[C@H]3COC(=O)[C@H]23)OCO4)cc(OC)c1O [ETOPOSIDE] | 2.2 | 20 | 23.8 | > 5 | > 5 | 1.95 | – | 30.6 | 100 | – | – | Net log change in tumor burden (Mus musculus [8]): -5.5; Net log change in tumor burden (Mus musculus [9]): -3.4; Net log change in tumor burden (Mus musculus [10]): -0.7; ILS at 40 mg/kg/day (Mus musculus [11]): 160%; Day of death (Mus musculus [12]): 26; ILS at 27 mg/kg/day (Mus musculus [13]): 130%; Days to tumor doubling (Mus musculus [14]): >24.1; Day of death (Mus musculus [15]): 23; Days to tumor doubling (Mus musculus [16]): 18.5; ILS at 10 mg/kg/day (Mus musculus [17]): 90%; Day of death (Mus musculus [18]): 19 |
| COc1cc([C@@H]2c3cc4c(cc3[C@H](Nc3cc([N+](=O)[O-])cc([N+](=O)[O-])c3)[C@H]3COC(=O)[C@H]23)OCO4)cc(OC)c1O | > 10 | – | – | 2.5 | > 5 | > 5 | – | – | 8 | > 100 | 7600 | – |
| COc1cc([N+](=O)[O-])c(OC)cc1N[C@@H]1c2cc3c(cc2[C@@H](c2cc(OC)c(O)c(OC)c2)[C@H]2C(=O)OC[C@@H]21)OCO3 | 45 | – | 37 | – | > 50 | 21.5 | > 100 | 20 | 4.4 | – | – | – |

From ChEMBL document CHEMBL1132260, “Antitumor agents. 194. Synthesis and biological evaluations of 4-beta-mono-, -di-, and -trisubstituted aniline-4'-O-demethyl-podophyllotoxin and related compounds with improved pharmacological profiles” (J Med Chem, 1999)
